Screens from PubChem BioAssay.
ERAP1 HTS inh: ERAP1 (human) enzyme inhibition | recombinant ERAP1, Leu-AMC fluorescence, 60 min | inhibition, % at 10.7 µM | hit rate 0.15% among 340,000;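 active = mean replicate inhibition of at least 30%, or all replicates individually reaching that 30% level; inactive = mean below 30% and not every replicate reaching it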;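 also: 0% = neutral control wells and 100% = L-leucinethiol positive control wells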
RAD52 inh: blocks human RAD52 DNA annealing | inhibition, % at 18.7 µM | hit rate 0.46% among 360,000 | recombinant RAD52 DNA annealing, FRET fluorescence | P43351;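 active = every replicate showing at least 50% inhibition; inconclusive = mean inhibition at least 50% but not in every replicate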
Target sequence (P43351 whole entry, looked up): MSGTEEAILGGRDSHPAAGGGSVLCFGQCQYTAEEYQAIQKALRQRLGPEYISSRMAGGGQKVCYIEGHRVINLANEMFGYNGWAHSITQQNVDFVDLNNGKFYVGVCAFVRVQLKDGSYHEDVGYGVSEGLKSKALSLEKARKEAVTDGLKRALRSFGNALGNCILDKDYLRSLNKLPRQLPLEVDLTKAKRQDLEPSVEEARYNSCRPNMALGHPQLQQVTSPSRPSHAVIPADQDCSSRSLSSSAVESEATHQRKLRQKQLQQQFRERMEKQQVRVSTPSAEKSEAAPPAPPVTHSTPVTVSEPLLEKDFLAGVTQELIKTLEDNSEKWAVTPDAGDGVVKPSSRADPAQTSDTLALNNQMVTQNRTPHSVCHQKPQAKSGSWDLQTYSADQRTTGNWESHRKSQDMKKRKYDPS
INS-1E GSIS act: GLuc luminescence reporter in INS-1E cells, primary screen for activators of glucose-dependent secretion of insulin; INS-1E GLuc reporter insulin secretion, 2-3 h; hit rate 0.61% among 370,000; activation, % at 16.6 µM;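 active = lowest replicate activation of at least 40%, so every replicate reaches that level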;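 also: 0% = median of neutral control wells and 100% = median of IBMX positive control wells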
S100A4 inh HTS: blocks human S100A4 binding to myosin IIA peptide; S100A4/TAMRA-MyoIIA peptide fluorescence polarization; inhibition, % at 10.7 µM; hit rate 0.14% among 360,000; P26447;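 active = mean inhibition of at least 70% across replicates, with every replicate also reaching that level; inconclusive = mean inhibition reaches 70% but some replicates fall short; inactive = mean inhibition below 70%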
Target sequence (P26447 whole entry, looked up): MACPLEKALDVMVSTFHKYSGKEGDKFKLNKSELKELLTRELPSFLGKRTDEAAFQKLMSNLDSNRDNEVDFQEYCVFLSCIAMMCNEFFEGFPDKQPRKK
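Test system: S100A4 monomer protein. Medium: HEPES buffer with Ca2+, pH 7.2. Reagent: fluorescent myosin IIA peptide, 5 nM. Compound dosing: single-point compound testing. Timing: 5 min between mix addition and reading. Benchmarks: DMSO neutral and TFP positive wells.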
MLL AF4-AF9 inh: blocks AF4 peptide binding to human AF9 | P42568 | AlphaScreen, biotin-AF4 peptide binding to FLAG-AF9 | inhibition, % at 10 µM | hit rate 0.47% among 350,000;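 active = every replicate reaching a set inhibition limit, whatever the replicate mean, cut at about 25% in these data; inconclusive = mean inhibition reaches that limit but some replicates miss it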;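 also: 0% = plate neutral control median and 100% = total signal loss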
Alpha interfer: counter-screen: AlphaScreen signal interference; shares compounds with MLL AF4-AF9 inh; signal luminescence; AC50, µM (highest dose often 12 µM), without a hit: at the top dose activity change, negative = inhibition; hit rate 45% among 530; AID 720494; cut-off not given, nearly all actives have AC50 up to about 14 µM
DNA binder FP: binds DNA, flagging false RAD52 inhibitor hits; shares compounds with RAD52 inh; AC50, µM; Salmon sperm DNA/acridine orange FP displacement, DNA binding; hit rate 8% among 1,000; AID 652128;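 active = fitted half-maximal concentration for signal loss at or below twice the highest dose tested, in every separate run, actives reach about 64 µM in these data; inconclusive = runs disagree, or flat partial signal loss, or poor fit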
Active calls of the source: *; i = inactive; ? = inconclusive; . = no result shown; ! = repeats disagree. Sampled rows, rich in hits. Any-hit rate of the full collection: about 1.5%.

SMILES | ERAP1 HTS inh | RAD52 inh | INS-1E GSIS act | S100A4 inh HTS | MLL AF4-AF9 inh | others
COC(=O)[C@@H]1[C@@H](CO)[C@@H]2Cn3c(ccc(C4=CCCC4)c3=O)[C@H]1N2S(=O)(=O)c1cn(C)cn1 | 2 | -10 | -5 | 5 | -2
CC[n+]1c(/C=C/C=C/c2ccc(N(C)C)cc2)sc2ccccc21 | 6 | 20 | -58 | -76 | 86* | Alpha interfer=1µM*
CCOc1cc(C=C2C(=O)NC(=S)NC2=O)ccc1O | 16 | -32 | 9 | -7 | -4
CCOC(=O)c1c(C)n(Cc2ccccc2)c2ccc(OCC(O)Cn3nc(C)nc3C)cc12 (stereo not drawn) | 4 | 6 | 4 | 6 | 1
CC(C)c1cc(Br)c(NC(=O)Nc2cccnc2)c(Br)c1 | -2 | -9 | 115* | -4 | 0
CCCN1[C@@H]2Cn3c(ccc(-c4cccc(C(=O)N(C)C)c4)c3=O)[C@H]1[C@@H](C(=O)OC)[C@@H]2CO | 6 | -2 | 8 | 4 | 1
C[C@]12CCC3C(CCC4=C/C(=N/OCC(=O)NC(CCC(N)=O)C(=O)O)CC[C@@]43C)C1CCC2O (stereo partly drawn) | -5 | -16 | 10 | -2 | -1
CC1(C)CC(Nc2ccc(Nc3ccccc3)cc2)CC(C)(C)N1 | -1 | 100* | -13 | -7 | 76* | Alpha interfer=13µM*;DNA binder FP=i
CC(C)CC#Cc1ccc([C@H]2[C@H](CO)N3CCCCN(C(=O)Cc4ccccn4)C[C@@H]23)cc1 | . | -4 | -7 | . | .
OC[C@@H]1Nc2ccc(C#Cc3cccnc3)cc2[C@H]2NCC[C@@H]12 | . | . | 3 | . | .
CCOC(=O)c1c(C)n(Cc2ccccc2)c2ccc(OCC(O)CNC(C)(C)C)cc12 (stereo not drawn) | 1 | 52* | 18 | -1 | 19 | DNA binder FP=i
COc1ccc2c3c1OC1C(O)C=CC4C(C2)[N+](C)(C)CCC341 (stereo not drawn) | 58* | -11 | 11 | -8 | -6
Cc1ccnc(NC(=O)CCCc2ccc(N(CCCl)CCCl)cc2)n1 | 15 | 31 | 8 | 0 | 26*
O=P1(c2ccccc2)Nc2ccccc2N1c1ccccc1 (stereo not drawn) | 2 | -5 | -26 | -9 | 28*
COc1ccc(C=C2C(=O)NC(=S)NC2=O)cc1OC | 37* | -11 | 7 | -4 | -5
NC(N)=N/N=C/c1cn(-c2ccccc2)nc1-c1cccs1 | -2 | 88* | . | -5 | 31* | Alpha interfer=-24%;DNA binder FP=i
C[C@H]1OC[C@@H](C[N+](C)(C)C)O1 | 104* | -1 | . | -8 | -4
COc1ccc(C#Cc2ccc([C@H]3[C@H](CO)N4CCCCN(C(=O)Cc5cccnc5)C[C@@H]34)cc2)cc1 | 0 | -7 | -12 | 0 | -8
CN(C)c1ccc(/C=C/C=C/c2sc3ccccc3[n+]2C)cc1 | 10 | 63* | -52 | -81 | 61* | Alpha interfer=3.7µM*;DNA binder FP=?
CN(C)c1ccc(Cc2ccc(N(C)C)cc2)cc1 | -1 | -9 | . | -10 | 46* | Alpha interfer=9.3µM*
O=C(Cc1ccccn1)N1CCCCN2[C@H](CO)[C@H](c3ccc(C#Cc4ccccc4)cc3)[C@@H]2C1 | -2 | -16 | 5 | -4 | -4
COc1c2c(cc3c1OCO3)CCN(C)C2 | -6 | -8 | -10 | 1 | -2
CC(=O)N1C[C@@H]2C(c3ccccc3)[C@H](C1)N2C (stereo partly drawn) | . | . | -8 | . | .
COC(=O)[C@H]1[C@H](CO)[C@H]2Cn3c(cccc3=O)[C@@H]1N2C(=O)C1CCC1 | 1 | -12 | . | -2 | -1
COc1cc2c(cc1O)C[C@H]1NCCc3cc4c(c-2c31)OCO4 | 3 | 89* | 18 | 3 | 12
SMILES | ERAP1 HTS inh | RAD52 inh | INS-1E GSIS act | S100A4 inh HTS | MLL AF4-AF9 inh | others
Fc1ccc(CN2CC3NC(C2)C3c2ccc(Br)cc2)cc1 (stereo not drawn) | . | . | 10 | . | .
C[C@]12CCC3C(CCC4=C/C(=N/OCC(=O)NC(CCC(=O)O)C(=O)O)CC[C@@]43C)C1CCC2O (stereo partly drawn) | 0 | -2 | 44* | -2 | -2
CC(C)[N+](C)(CCC(C(N)=O)(c1ccccc1)c1ccccc1)C(C)C | 96* | -7 | 48* | -2 | 0
COC(=O)[C@H]1[C@H](CO)[C@H]2Cn3c(cccc3=O)[C@@H]1N2C(=O)C1CCCC1 | 2 | 14 | 9 | 17 | -8
CC(C)OP(=O)(OC(C)C)C(O)c1cccnc1 (stereo not drawn) | . | . | 4 | . | .
COC(=O)C[C@H]1CC[C@@H]2NC[C@@H](O)COC[C@H]2O1 | -1 | -10 | -5 | 6 | -2
CC1OC(C[N+](C)(C)C)CC1O (stereo not drawn) | -1 | 6 | . | 2 | 2
CCCN1[C@@H]2Cn3c(ccc(-c4ccccc4)c3=O)[C@H]1[C@@H](C(=O)OC)[C@@H]2CO | 0 | 8 | 23 | -10 | -1
CCN(CC)c1ccc(C(=C2C=CC(=[N+](CC)CC)C=C2)c2ccccc2)cc1 | 13 | 36 | 14 | 1 | 76* | Alpha interfer=1.1µM*
COc1cc2c(c(OC)c1OC)-c1ccc(O)c(=O)cc1[C@@H](N)CC2 | 2 | 46 | . | 5 | 48* | Alpha interfer=7.6µM*
O=C(CCN1CC1)OCCOC(=O)CCN1CC1 | 0 | -358 | . | 22 | ? | Alpha interfer=-15%
CN1CC[C@]23c4c5ccc(O)c4OC2[C@H](O)C=CC3[C@H]1C5 (stereo partly drawn) | -4 | -9 | 18 | 4 | .
CN1C2CCC1CC(OC(=O)CCN1CCCC1)C2 (stereo not drawn) | . | . | 19 | 10 | -4
CN(C)c1ccc(/C=C/c2cc[n+](C)c3ccccc23)cc1 | 10 | 64*! | -39 | -7 | 41* | Alpha interfer=2.9µM*;DNA binder FP=8.3µM*
CCCCn1c(O)c(/C=C2/C=CC=N2)c(=O)[nH]c1=O | 7 | -17 | 56* | 3 | 6
CN1[C@@H]2CN(CC3CC3)C[C@H]1C2c1ccc(Br)cc1 (stereo partly drawn) | . | . | -18 | . | .
O=C1NC(=O)N(c2cccc(Cl)c2)C(=O)/C1=C\c1ccc(Sc2nc3ccccc3[nH]2)o1 | 6 | -351 | -8 | -90 | 0
COc1cccc(-c2ccc3n(c2=O)C[C@@H]2[C@@H](CO)[C@H](C(=O)O)[C@H]3N2Cc2ccccc2F)c1 | . | . | -3 | . | .
O=C(Cc1ccccc1)N1CC2(C1)[C@@H](c1ccccc1)[C@@H](CO)N2Cc1cccc(F)c1 | -3 | -50 | -20 | -3 | 4
O=C1NC(=O)N(c2ccccc2F)C(=O)/C1=C/c1ccc(Sc2nc3ccccc3[nH]2)o1 | 6 | i | . | 171* | -7
CCN(CC)c1ccccc1 | -2 | -2 | 3 | -3 | .
